From ChEMBL document CHEMBL1177744, “An efficient and economical MTT assay for determining the antioxidant activity of plant natural product extracts and pure compounds” (J Nat Prod, 2010)
Several values for one entry are separate records, joined by “and”; a condition that tells them apart may be missing. Equal values may be shown once.

Assay: Antioxidant activity assessed as formazan formation induced absorbance changes at 25 ppm at 570 nm at 37 degC for 6 hrs by MTT assay
Type: functional
In short: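 Cell-free redox assay: MTT in water (190 µL) vortexed 1 min with sample (10 µL) in DMSO in a capped 2 mL glass vial. DMSO (200 µL) then added to give 50:50 water-DMSO, and the mixture vortexed again. Incubated 6 h at 37 °C, then 200 µL read at 570 nm for formazan. Triplicates, experiment repeated 10 times, mean absorbance reported.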

Row | Structure (SMILES) | deltaA
1 | CCCCCCCCCCCCCC(=O)O | 0.58
2 | CCCCCCCCCCCCCCCCCCCCCCC(=O)O | 0.27
3 | COc1cc(/C=C/C(=O)O)ccc1O | 0.29
4 | COc1cc(/C=C/C(O)=C/C(=O)/C=C/c2ccc(O)cc2)ccc1O | 0.61
5 | CCCCCCCC/C=C\CCCCCCCCCCCCCC(=O)O | 0.89
6 | CCCCCCCCCCCCCCCCCCCCCC(=O)O | 0.25
7 | CC(C)(C)c1cc(O)ccc1O | 0.51
8 | O=c1c(O)c(-c2ccc(O)c(O)c2)oc2cc(O)cc(O)c12 | 0.75 and 0.3
9 | O=C(O)C1=C/C(=C\C=[N+]2/c3cc(O)c(O[C@@H]4O[C@H](CO)[C@@H](O)[C@H](O)[C@H]4O)cc3C[C@H]2C(=O)[O-])C[C@@H](C(=O)O)N1 | 0.6
10 | Oc1cc(O)c2c(c1)O[C@@H](c1ccc(O)c(O)c1)[C@H](O)C2 | 0.53
11 | CC(C)=CCC/C(C)=C/C=C/C(C)=C/C=C/C(C)=C/C=C/C=C(C)/C=C/C=C(C)/C=C/C=C(\C)CCC=C(C)C | 0.59
12 | O=C(O)/C=C/c1ccc(O)cc1 | 0.15
13 | CCCCCCCCCCCCCCCCCCC(=O)O | 0.53
14 | CCCCCCCCCCCCC(=O)O | 0.47
15 | O=c1cc(-c2ccccc2)oc2c(O)c(O)ccc12 | 0.49
16 | CCCCCCCC/C=C\CCCCCCCCCCCC(=O)O | 0.68
17 | CCCCCCCCCC(=O)O | 0.51
18 | CCCCCCCCCCCCCCCCCCCC(=O)O | 0.25
19 | COc1cc(C(=O)O)ccc1O | 0.19
20 | COC(=O)/C=C/C(C)=C\C=C\C(C)=C\C=C\C=C(C)\C=C\C=C(C)\C=C\C(=O)O | 0.61
21 | Cc1cccc(O)c1O | 0.86
22 | Oc1cccc(O)c1O | 0.86
23 | O=C(O)/C=C/c1ccc(O)c(O)c1 | 0.69
24 | O=C(O)CCc1ccc(O)cc1 | 0.17
25 | CCCCCCCCCCCC(=O)O | 0.19

Row | Structure (SMILES) | deltaA
26 | COc1cc(O)c2c(=O)c(OC)c(-c3ccc(OC)c(OC)c3)oc2c1 | 0.23
27 | CC(C)CCC[C@@H](C)[C@H]1CC[C@H]2[C@@H]3CC=C4C[C@@H](O)CC[C@]4(C)[C@H]3CC[C@]12C | 0.22
28 | COc1ccc2ccc(=O)oc2c1 | 0.18
29 | O=c1c(-c2ccc(O)cc2)coc2cc(O[C@@H]3O[C@H](CO)[C@@H](O)[C@H](O)[C@H]3O)cc(O)c12 | 0.33
30 | Cc1c(C)c2c(c(C)c1O)CC[C@@](C)(CCC[C@H](C)CCC[C@H](C)CCCC(C)C)O2 | 0.56
31 | CC/C=C\C/C=C\C/C=C\CCCCCCCC(=O)OC | 0.25
32 | C[C@H]1O[C@@H](Oc2cc3c(O)cc(O)cc3[o+]c2-c2ccc(O)c(O)c2)[C@@H](O[C@@H]2O[C@H](CO)[C@@H](O)[C@H](O)[C@H]2O)[C@@H](O)[C@@H]1O | 0.17
33 | COc1ccc(-c2cc(=O)c3ccc(OC)cc3o2)cc1 | 0.17
34 | O=c1cc(-c2ccc(O)cc2)oc2cc(O)cc(O)c12 | 0.14
35 | O=c1cc(-c2ccccc2)oc2cc(O)cc(O)c12 | 0.3
36 | CCCCCC/C=C\CCCC(=O)O | 0.17
37 | CCCCCCCCCCCCCCCCCCCCC(=O)O | 0.22
38 | Oc1cc(O)c2c(c1)O[C@H](c1ccc(O)c(O)c1)[C@@H](O)C2 | 0.88
39 | COc1ccc(-c2cc(=O)c3ccccc3o2)cc1 | 0.24
40 | O=C(O[C@@H]1Cc2c(O)cc(O)cc2O[C@H]1c1cc(O)c(O)c(O)c1)c1cc(O)c(O)c(O)c1 | 0.92
41 | CCCCCCCCCCCCCCCCCCCCCCCC(=O)O | 0.16
42 | CCCCCCCCC(=O)O | 0.16
43 | COc1ccc(-c2cc(=O)c3ccc(O)cc3o2)cc1 | 0.23
44 | COc1cc(/C=C/C(=O)CC(=O)/C=C/c2ccc(O)c(OC)c2)ccc1O | 0.85
45 | C[C@@H]1O[C@@H](Oc2c(-c3ccc(O)c(O)c3)oc3cc(O)cc(O)c3c2=O)[C@H](O)[C@H](O)[C@H]1O | 0.3
46 | Cc1cc(C(C)(C)C)c(O)c(C(C)(C)C)c1 | 0.51
47 | C[C@H]1O[C@@H](OC[C@@H]2O[C@H](Oc3cc4c(O)cc(O)cc4[o+]c3-c3ccc(O)c(O)c3)[C@@H](O[C@@H]3O[C@H](CO)[C@@H](O)[C@H](O)[C@H]3O)[C@H](O)[C@H]2O)[C@@H](O)[C@@H](O)[C@@H]1O | 0.28
48 | O=C(O)/C=C/c1ccc2c(c1)OCO2 | 0.19
49 | O=C(O)c1ccc(O)cc1 | 0.13
50 | COc1ccccc1-c1cc(=O)c2c(OC)cccc2o1 | 0.27

Row | Structure (SMILES) | deltaA
51 | O=c1c(-c2ccc(O)cc2)coc2cc(O)cc(O)c12 | 0.29
52 | O=C(/C=C/c1ccc(O)cc1)CC(=O)/C=C/c1ccc(O)cc1 | 0.37
53 | O=C(O)CC(=O)OC[C@@H]1O[C@H](Oc2cc3c(O)cc(O)cc3[o+]c2-c2ccc(O)c(O)c2)[C@@H](O)[C@H](O)[C@H]1O | 0.2
54 | CC(C)CCC[C@@H](C)[C@H]1CC[C@H]2[C@@H]3CC=C4C[C@@H](O[C@@H]5O[C@H](CO)[C@@H](O)[C@H](O)[C@H]5O)CC[C@]4(C)[C@H]3CC[C@]12C | 0.3
55 | CCCCCCCCCCCCCCCCCC(=O)O | 0.47
56 | COc1ccc(-c2cc(=O)c3c(O)cc(O)cc3o2)cc1 | 0.26
57 | Oc1cc(O)c2c(c1)O[C@@H](c1cc(O)c(O)c(O)c1)[C@H](O)C2 | 0.99
58 | C[C@H]1[C@H](C)CC[C@]2(C(=O)O)CC[C@]3(C)C(=CC[C@@H]4[C@@]5(C)CC[C@H](O)C(C)(C)[C@@H]5CC[C@]43C)[C@H]12 | 0.43
59 | COc1ccc(-c2coc3cc(O)ccc3c2=O)cc1 | 0.2
60 | CC1=C(/C=C/C(C)=C/C=C/C(C)=C/C=C/C=C(C)/C=C/C=C(C)/C=C/C2=C(C)CCCC2(C)C)C(C)(C)CCC1 | 0.32
61 | O=c1cc(-c2ccc(O)c(O)c2)oc2cc(O)cc(O)c12 | 0.66
62 | CCCC/C=C\CCCCCCCCC(=O)O | 0.19
63 | COc1ccc(-c2coc3cc(O)cc(O)c3c2=O)cc1 | 0.37
64 | O=C(/C=C/c1ccc(O)c(O)c1)O[C@@H]1C[C@](O)(C(=O)O)C[C@@H](O)[C@H]1O | 0.72
65 | CCCCCCCCCCC(=O)O | 0.19
66 | CCCCCCCC(=O)O | 0.17
67 | CC12CCC(CC1=O)C2(C)C (centres undefined) | 0.24
68 | CCCCC/C=C\C/C=C\CCCCCCCC(=O)O | 0.68
69 | O=C1O[C@H]([C@@H](O)CO)C(O)=C1O | 0.5
70 | Oc1cc(O)c2c(c1)O[C@H](c1ccc(O)c(O)c1)[C@H](O)C2 | 0.17
71 | O=c1c(-c2ccc(O)cc2)coc2cc(O)ccc12 | 0.48
72 | O=C(O[C@@H]1Cc2c(O)cc(O)cc2O[C@@H]1c1ccc(O)c(O)c1)c1cc(O)c(O)c(O)c1 | 1.18
73 | Oc1cc(O)c2c(c1)OC(c1ccc(O)c(O)c1)C(O)C2 (racemic) | 1.18
74 | CCCCCCCCCCCCCCCCC(=O)O | 0.91
